Sampled rows, rich in hits. Any-hit rate of the full collection: about 4.6%.
UCH37 DUB inh = inhibitors of human deubiquitinating enzyme UCH37. actives 0.33% (n = 330,000). inhibition, % (test concentration not listed). purified proteasome/UCH37, Ub-AMC cleavage fluorescence;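 active means mean inhibition over replicate wells above about 20%, limit read from the data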;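 further: 0% = compound-free wells with enzyme and 100% = wells lacking proteasome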
Target sequence (Q9Y5K5 whole entry, looked up): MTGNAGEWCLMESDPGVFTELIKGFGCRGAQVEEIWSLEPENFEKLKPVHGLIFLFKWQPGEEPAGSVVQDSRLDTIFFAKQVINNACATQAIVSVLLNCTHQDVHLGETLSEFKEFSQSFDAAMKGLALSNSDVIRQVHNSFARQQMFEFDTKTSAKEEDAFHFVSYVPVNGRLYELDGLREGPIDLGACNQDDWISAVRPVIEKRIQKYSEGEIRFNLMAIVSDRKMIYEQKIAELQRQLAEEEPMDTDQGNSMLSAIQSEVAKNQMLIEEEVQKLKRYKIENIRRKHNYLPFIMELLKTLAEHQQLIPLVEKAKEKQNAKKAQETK
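Schedule: 30 min plus 25 min, room temperature / Material: human UCH37 within purified proteasomes / Technique: AMC fluorescence intensity at 355/460 nm / Buffer or medium: pH 7.4 Tris-HCl (50 mM) with ovalbumin, ATP-MgCl2, DTT / Controls: wells without proteasome as full block, compound-free enzyme plus substrate as uninhibited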
FAS-TE inh = blocks the thioesterase domain of human fatty acid synthase | P49327 | recombinant FAS-TE, OMFH fluorogenic substrate, fluorescence endpoint | inhibition, % at 15 µM | actives 0.67% (n = 360,000) | AID 602261;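 active means compounds whose normalised, plate-corrected inhibition of enzyme fluorescence in the single-dose primary screen is 50% or more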;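 further: 0% = DMSO with enzyme and 100% = substrate without enzyme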
PfM18AAP inh = blocks P. falciparum M18 aspartyl aminopeptidase. recombinant PfM18AAP, H-Glu-NHMec fluorogenic cleavage. inhibition, % at 7.35 µM. actives 1.2% (n = 290,000);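 active means inhibition above the campaign mean inhibition over all tested compounds plus 3 SD, cut at about 28% in these data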;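 further: 0% = plate median of test compound wells and 100% = 2 mM ZnCl2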
ALR H2O2 inh = blocks human ALR sulfhydryl oxidase activity | P55789 | purified ALR, DTT oxidation, H2O2 HRP-luminol luminescence | inhibition, % (concentration not given with the values) | actives 3.8% (n = 290,000) | AID 485317;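 active means mean replicate inhibition above about 79%, with every replicate also reaching it, limit read from the data; inconclusive means only one of the two criteria met; inactive means mean below limit and not every replicate reaching it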
Rtt109 Vps75 = C. albicans Rtt109 histone acetyltransferase inhibition; purified Rtt109/Vps75, ThioGlo CoA-SH fluorescence, 4 h; inhibition, % at 34.9 µM; actives 0.16% (n = 330,000); AID 540336;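 active means inhibition of at least 50% in every replicate; inconclusive means best replicate reaches 50% inhibition but some replicates fall short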
HDAC3 inhib = inhibitors of human histone deacetylase 3; recombinant HDAC3, fluorogenic peptide/trypsin coupled, fluorescence; inhibition, % at 8.3 µM; actives 0.15% (n = 320,000); AID 2718; in the data active means inhibition above about 26%, passing the limit was not always enough; inconclusive means no clear call, values can overlap the other calls
Target sequence (O15379 whole entry, looked up): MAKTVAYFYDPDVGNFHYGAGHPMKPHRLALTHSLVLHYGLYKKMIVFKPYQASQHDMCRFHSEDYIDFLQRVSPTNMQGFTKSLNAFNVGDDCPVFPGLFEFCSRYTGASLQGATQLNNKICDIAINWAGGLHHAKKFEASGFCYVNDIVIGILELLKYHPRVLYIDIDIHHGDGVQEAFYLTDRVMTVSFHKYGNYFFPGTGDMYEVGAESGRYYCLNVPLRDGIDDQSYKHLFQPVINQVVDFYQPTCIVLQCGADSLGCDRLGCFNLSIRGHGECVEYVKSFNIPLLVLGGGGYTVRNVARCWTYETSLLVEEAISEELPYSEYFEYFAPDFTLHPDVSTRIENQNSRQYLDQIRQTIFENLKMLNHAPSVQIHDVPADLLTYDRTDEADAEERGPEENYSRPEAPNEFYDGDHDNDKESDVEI
UCH37 reconfirm = UCH37 Ub-AMC cleavage inhibition, confirmed. actives 27% (n = 480). shares compounds with UCH37 DUB inh. inhibition, % at 20 µM. Proteasome-bound UCH37, Ub-AMC cleavage fluorescence;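 active means average inhibition over replicates above about 50%, so the earlier screening hit is confirmed, limit read from the data; inactive means the rest, counted as false positives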;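 further: based on cleavage rate fitted by regression over a 30 min kinetic read; 0% = proteasome plus Ub-AMC and 100% = Ub-AMC without proteasome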
* marks the source's active call; other numbers are inactive results; ? = inconclusive; nt = no result shown.

SMILES	UCH37 DUB inh	FAS-TE inh	PfM18AAP inh	ALR H2O2 inh	Rtt109 Vps75	HDAC3 inhib	UCH37 reconfirm
COc1cccc(=O)c2c(C)n(-c3ccc(C(=O)O)cc3)c(C)c12	6.8	-12.1	12.6	5.7	3.6	3.9	nt
O=C(COC(=O)c1ccc([N+](=O)[O-])s1)NC(=O)NCc1ccccc1	67.2*	-1.7	1.3	-15.9	28.6	5.8	9.6
COc1ccc(C=NNc2ncnc3sc4c(c23)CCCC4)cc1O	1.8	nt	nt	nt	nt	nt	nt
CCOc1cc(C=NNC(=O)Cn2nc([N+](=O)[O-])cc2C)ccc1OCc1cccc2ccccc12	0.2	nt	nt	nt	nt	nt	nt
CNC(=S)NN=Cc1cn(CCOc2ccc(OC)cc2)c2ccccc12	2.3	nt	nt	nt	nt	nt	nt
Nc1c2c(=O)[nH]c(O)cc2nn1-c1ccccc1	30.6*	-3.3	nt	nt	5.0	nt	23.2
COCc1c(C(=O)NN=Cc2ccccn2)nnn1-c1nonc1N	-2.2	nt	nt	nt	nt	nt	nt
COc1ccc(C(=O)NN=c2oc3ccccc3cc2C(N)=O)cc1	6.1	nt	nt	nt	nt	nt	nt
CCOC(=O)C1=C(C)OC2(O)c3ccccc3C(=O)C12O (stereo unspecified)	79.3*	4.2	-0.8	25.6	nt	0.8	71.9*
CC(NC(=O)COC(=O)c1ccc([N+](=O)[O-])s1)c1ccccc1 (stereo unspecified)	33.0*	-2.5	4.0	-7.9	nt	2.2	11.5
C=CCn1c(SCc2n[nH]c(=S)n2-c2ccccc2)nnc1-c1ccccc1	4.8	-5.1	13.1	24.7	6.2	4.0	nt
CN1CCN(CCC(=O)NN=Cc2ccccc2F)CC1	0.9	nt	nt	nt	nt	nt	nt
COc1ccc(-c2cn3ccccc3n2)cc1[N+](=O)[O-]	46.4*	0.5	2.7	6.8	10.5	-4.4	9.6
Cc1cc(C)nc(N=C(N)Nc2ccc(S(N)(=O)=O)cc2)n1	1.4	nt	nt	nt	nt	nt	nt
O=C1C2C3CCCC3=C3CCCC3C2C(=O)N1c1ccc(Cl)cc1 (stereo unspecified)	63.1*	-6.7	-5.3	8.1	8.2	-0.3	75.0*
O=S(=O)(O)c1cc(O)c(N=Nc2ccc(O)cc2O)c2ccccc12	30.7*	0.4	nt	nt	0.0	nt	50.8*
O=C(NCC(c1ccco1)N1CCc2ccccc21)c1ccc([N+](=O)[O-])cc1 (stereo unspecified)	3.1	39.4	nt	23.8	4.3	2.7	nt
COc1ccc(OCC(=O)NCc2cccnc2)cc1	3.7	0.5	-4.5	-5.6	0.2	-3.7	nt
COc1cccc(C=NNC(=O)C(C)n2nc(C)c([N+](=O)[O-])c2C)c1O (stereo unspecified)	1.5	nt	nt	nt	nt	nt	nt
O=[N+]([O-])c1cc(F)c2cccnc2c1O	29.1*	1.9	15.8	22.3	0.0	-0.4	48.0
O=C(O)c1cccc(NC2=C(n3nnc4ccccc43)C(=O)c3ccccc3C2=O)c1	52.3*	-1.8	-6.7	-50.0	-9.4	3.8	54.6*
CCCCCCCCCCCCCCCCn1cc[n+](CC(C)=O)c1	84.5*	-98.7	-0.5	nt	111.7*	nt	96.3*
Cc1cc(NN=C2CCCc3ccccc32)nc2ccccc12	-16.1	nt	nt	nt	nt	nt	nt
O=C(NC12CC3CC(CC(C3)C1)C2)c1ccc(=O)oc1	6.9	-3.7	1.8	nt	-2.5	-0.6	nt
CN(C)S(=O)(=O)n1cc(/C=C(\NC(=O)c2ccccc2)C(=O)NCCCN2CCOCC2)c2ccccc21	6.4	17.2	4.2	1.1	-1.3	4.7	nt
SMILES	UCH37 DUB inh	FAS-TE inh	PfM18AAP inh	ALR H2O2 inh	Rtt109 Vps75	HDAC3 inhib	UCH37 reconfirm
O=[N+]([O-])c1ccc(C2CCCCC2=NOCc2cccc(F)c2)c([N+](=O)[O-])c1 (stereo unspecified)	6.4	nt	nt	nt	nt	nt	nt
C=CCOc1ccc(C=NNc2ccc(S(=O)(=O)Nc3ccccc3C(=O)O)cc2[N+](=O)[O-])cc1OC	86.3*	24.3	nt	89.9*	12.1	2.8	83.3*
CC1Cc2ccccc2N1C(=O)COC(=O)c1ccc([N+](=O)[O-])o1 (stereo unspecified)	26.4*	36.0	nt	-27.5	-0.8	1.2	31.2
COc1ccc(/C=C2\C(=O)N(c3nc(-c4ccc(Br)cc4)cs3)N=C2c2ccccc2)cc1	nt	nt	-11.4	nt	nt	nt	nt
CC[n+]1c(/C=C/c2c[nH]c3ccccc23)ccc2cc(C)ccc21	29.4*	nt	-6.3	nt	84.1*	nt	41.5
CC1CCN(CC(=O)Nc2sc3c(c2C#N)CCC3)CC1	37.0*	-2.3	7.6	33.4	7.6	-1.0	9.1
NC(=O)CC(NC(=O)Cc1ccc(Br)cc1)c1ccc(NCCOc2ccccc2)c([N+](=O)[O-])c1 (stereo unspecified)	35.5*	3.7	nt	-1.8	-4.1	?	15.3
CC(C)n1cc(/C=C/c2cc[n+](C)cc2)c2ccccc21	27.7*	-21.1	7.9	nt	7.4	nt	19.4
CN1CCS/C1=C/C=C1\SC(=S)N(CC(=O)O)C1=O	37.6*	-104.0	-6.4	72.9	-2.6	14.6	30.1
N#C/C(=C/c1ccc(N2CCOCC2)o1)C(=O)NC1CCCCC1	26.6*	-30.9	9.2	63.0	1.0	7.0	19.3
Cc1[nH][nH]c(=O)c1C(c1ccc(-c2cccc(C(=O)O)c2)o1)c1c(C)[nH][nH]c1=O	44.3*	21.5	21.0	36.0	?	-4.5	70.8*
CC(C)Oc1ccccc1C=NNC(=O)C1CCCC1	4.7	nt	nt	nt	nt	nt	nt
CSc1nc(Oc2ccc(Cl)cc2)c2sccc2n1	36.1*	19.6	1.2	-25.1	2.6	-2.1	16.3
COC(=O)c1ccc(-c2ccc(C(c3c(C)[nH][nH]c3=O)c3c(C)[nH][nH]c3=O)o2)cc1	44.9*	26.0	9.7	-11.4	13.9	10.4	67.2*
CCC(=O)N(C1=C(NC(C)C)C(=O)c2ccccc2C1=O)C(C)C	46.4*	-4.2	4.0	-17.6	nt	2.1	21.7
CC(C)CNC(=O)COc1cccc(C(=O)NCc2ccccc2)c1	35.8*	-12.2	4.0	-3.3	7.1	-1.9	11.7
COc1ccc(C=NNC(=O)c2cccs2)c2ccccc12	-26.6	nt	nt	nt	nt	nt	nt
Cc1ccc(C(=O)COC(=O)COc2ccccc2C)cc1	4.3	13.9	-0.3	-7.8	-0.3	-6.2	nt
Cc1cc(C)n(CCc2nc(-c3cc4ccccc4o3)cs2)n1	nt	1.2	-2.9	-15.4	7.1	2.2	nt
Cc1ccc(C(=O)ON=C(N)c2nonc2N)cc1	2.7	nt	nt	nt	nt	nt	nt
O=C(CCc1nc2ccccc2[nH]c1=O)NN=Cc1ccccc1	-25.0	nt	nt	nt	nt	nt	nt
CC(=O)C1=C(C)OC2(O)c3ccccc3C(=O)C12O (stereo unspecified)	77.4*	5.9	0.8	28.2	nt	0.6	70.6*
COc1cc2c(cc1O)C(Cc1ccc(O)cc1)[N+](C)([O-])CC2 (stereo unspecified)	4.3	-7.1	nt	25.6	-7.4	-10.0	nt
CCOC(=O)C1CCCc2c1[nH]c1c(C(N)=O)cccc21 (stereo unspecified)	53.2*	-8.8	-11.0	0.5	-7.6	-1.1	-13.5
CN(Cc1ccccc1)C(=O)c1cccc(NC(=O)Cc2ccc([N+](=O)[O-])cc2)c1	41.0*	36.5	nt	-5.9	3.8	5.5	9.3
